{
  "source": "paper PMC10405225",
  "about": "(Cancer chemotherapy and pharmacology, 2022)",
  "key": {"BCL-2 or MCL-1": {"test_system": "BCL-2 or MCL-1", "type": "cell-based, Human", "how_it_was_run": "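T-ALL cells were lysed before and after test-compound exposure. Western blots of 10 µg lysate were probed for BCL-2 and MCL-1, with β-actin as loading control. Band intensities were measured by densitometry and normalized to β-actin. Each blot was done twice with distinct protein preparations.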"}, "SUP-T1 T-ALL cells": {"test_system": "SUP-T1 T-ALL cells", "assay": "Cell cytotoxicity assay", "type": "cell-based, Human", "how_it_was_run": "(§1)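 Human T-ALL lines grown in RPMI with 10% or 20% FBS at 37°C, 5% CO2. Plated 2×10^3–2×10^4 cells/well depending on doubling time, in quadruplicate. Test compound added from DMSO (≥1:1000 into medium) at varying concentrations; DMSO vehicle control. Exposure 48 h, then CCK-8 for 4 h at 37°C and A450 read. % survival derived; ≥3 independent experiments, mean ± SE.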"}, "[1]": {"conditions": "intratumoral, T-ALL xenograft in immunodeficient mice ref 8; cited from earlier work"}, "[2]": {"test_system": "T-ALL cell lines other than SUP-T1", "assay": "Cell cytotoxicity assay", "type": "cell-based", "conditions": "Homo sapiens, SUP-T1, 48 h", "how_it_was_run": "as §1"}, "BCL-XL": {"target": "BCL-XL (Homo sapiens, UniProt Q07817)", "sequence (Q07817 whole entry)": "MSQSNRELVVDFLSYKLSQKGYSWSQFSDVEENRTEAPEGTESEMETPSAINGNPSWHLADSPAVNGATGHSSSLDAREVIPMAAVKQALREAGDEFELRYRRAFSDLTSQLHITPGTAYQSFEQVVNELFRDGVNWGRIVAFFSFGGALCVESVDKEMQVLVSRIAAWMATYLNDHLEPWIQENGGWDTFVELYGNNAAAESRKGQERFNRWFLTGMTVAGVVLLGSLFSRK", "assay": "BCL-XL degradation by western blot densitometry in SUP-T1 cells", "type": "cell-based", "conditions": "read-out: DC50 (concentration that degraded 50% of BCL-XL protein), 24 hrs of DT2216, western blot densitometry"}, "PEER T-ALL cells": {"test_system": "PEER T-ALL cells", "assay": "Cell cytotoxicity assay", "type": "cell-based", "conditions": "Homo sapiens, 48 h", "how_it_was_run": "as §1"}},
  "data": [
    {"smiles": "Cc1ncsc1-c1ccc([C@H](C)NC(=O)[C@@H]2C[C@@H](O)CN2C(=O)[C@@H](NC(=O)CCCCCC(=O)N2CCN(CC[C@H](CSc3ccccc3)Nc3ccc(S(=O)(=O)NC(=O)c4ccc(N5CCN(CC6=C(c7ccc(Cl)cc7)CCC(C)(C)C6)CC5)cc4)cc3S(=O)(=O)C(F)(F)F)CC2)C(C)(C)C)cc1", "note": "[DT2216]", "values": [
      {"measurement": "Induction of BCL-2 or MCL-1 expression by DT2216", "setting": "BCL-2 or MCL-1; any of the 13 T-ALL cell lines", "result": "not induced"},
      {"measurement": "Change in BCL-2 or MCL-1 protein levels after exposure to DT2216", "setting": "BCL-2 or MCL-1; resistant SUP-T1 cells", "result": "no change"},
      {"measurement": "IC50", "setting": "SUP-T1 T-ALL cells; 48 hrs", "result": 1490, "unit": "nM"},
      {"measurement": "IC50", "setting": "SUP-T1 T-ALL cells; Homo sapiens, SUP-T1, 48 h", "result": "> 800", "unit": "nM"},
      {"measurement": "DT2216 level achieved within a T-ALL xenografted tumor in vivo", "setting": "[1]", "result": 800, "unit": "nM"},
      {"measurement": "IC50", "setting": "[2]", "result": "< 800", "unit": "nM"},
      {"measurement": "DC50", "setting": "BCL-XL", "result": 131, "unit": "nM"},
      {"measurement": "IC50", "setting": "PEER T-ALL cells", "result": 305, "unit": "nM"}
    ]}
  ]
}
